ChEMBL document CHEMBL2331500, “Bioactive flavaglines and other constituents isolated from Aglaia perviridis” (J Nat Prod, 2013)

Legend:
[1] = molecular target: Transcription factor p65 (Homo sapiens) (UniProt Q04206); assay: Inhibition of NF-kappaB p65 (unknown origin) by ELISA
[2] = system: HT-29; assay: Cytotoxicity against human HT-29 cells; format: functional; details: read-out: ED50 (the source's name)
In short: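 HT-29 human colon cancer cells, run by a previously described protocol on all isolates. Growth inhibition was reported as ED50, and a positive control compound was run alongside.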

[3] = Cytotoxicity against human CCD-112CoN cells; format: cell-based; details: read-out: ED50 (the source's name)

Sequence of Transcription factor p65 (Homo sapiens) (Q04206 whole entry): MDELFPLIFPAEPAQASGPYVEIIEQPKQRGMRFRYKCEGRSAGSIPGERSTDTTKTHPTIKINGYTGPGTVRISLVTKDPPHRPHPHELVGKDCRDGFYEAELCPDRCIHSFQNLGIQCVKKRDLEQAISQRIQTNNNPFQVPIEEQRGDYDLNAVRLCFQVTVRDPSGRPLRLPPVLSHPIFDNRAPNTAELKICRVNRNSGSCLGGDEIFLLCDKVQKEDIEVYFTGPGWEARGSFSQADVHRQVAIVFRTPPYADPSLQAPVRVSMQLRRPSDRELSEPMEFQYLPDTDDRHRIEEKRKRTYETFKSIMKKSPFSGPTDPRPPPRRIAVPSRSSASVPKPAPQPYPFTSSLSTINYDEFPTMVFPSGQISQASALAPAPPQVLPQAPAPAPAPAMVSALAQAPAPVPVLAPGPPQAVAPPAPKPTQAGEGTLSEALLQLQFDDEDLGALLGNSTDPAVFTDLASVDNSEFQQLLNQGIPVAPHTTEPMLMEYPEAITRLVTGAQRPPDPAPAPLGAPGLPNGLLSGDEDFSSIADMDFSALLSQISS

With `CC(C)=CC(=O)[C@@H](O)[C@@H](C)[C@H]1CC[C@@]2(C)[C@@H]3CC[C@H]4C(C)(C)[C@@H](O)CC[C@@]45C[C@@]35CC[C@]12C` [PERVIRIDISINOL A] the ED50 [1] was > 20 µM and the EC50 ([2]; Homo sapiens, HT-29) was > 10 µM.

With `COc1ccc([C@@]23Oc4cc(OC)cc(OC)c4[C@]2(O)[C@H](O)C[C@H]3c2ccccc2)cc1` [ROCAGLAOL] the ED50 [1] was 0.005 µM, the EC50 ([2]; Homo sapiens, HT-29) was 0.0007 µM and the CC50 [3] was > 50 µM.

With `CC1=CC(O)N(CCCCNC(=O)/C=C/c2ccccc2)C1=O` (configuration not stated) [GIGANTAMIDE A] the ED50 [1] was > 20 µM and the EC50 ([2]; Homo sapiens, HT-29) was > 10 µM.

For `CC1(C)[C@H](O)CC[C@]2(C)[C@H]3CC[C@@H]4[C@@H]([C@]5(C)CCC(=O)O5)CC[C@@]4(C)[C@]3(C)CC[C@@H]12` [CABRALEAHYDROXYLACTONE], the ED50 [1] was > 20 µM and the EC50 ([2]; Homo sapiens, HT-29) was > 10 µM.

For `COc1ccc([C@]23Oc4cc(OC)cc(OC)c4[C@](O)(C2O)[C@@H](c2ccccc2)[C@@H]3C(=O)NCCCCNC(=O)/C(C)=C/CO)cc1` (stereo in doubt; 2) [listing 1 of 2 here], the EC50 [2] was 0.46 µM and the CC50 [3] was > 50 µM.

Work on `CC(=O)O[C@H]1C(=O)[C@@]2(C)[C@H]([C@H](OC(=O)c3ccccc3)[C@]3(O)C[C@H](OC(=O)[C@H](O)[C@@H](NC(=O)c4ccccc4)c4ccccc4)C(C)=C1C3(C)C)[C@]1(OC(C)=O)CO[C@@H]1C[C@@H]2O` [PACLITAXEL] yielded an EC50 ([2]; Homo sapiens, HT-29) of 0.001 µM and a CC50 [3] of 23 µM.

With `COc1ccc([C@]23Oc4cc(OC)cc(OC)c4[C@](O)(C2O)[C@@H](c2ccccc2)[C@@H]3C(=O)NCCCCNC(=O)/C(C)=C/CO)cc1` (stereo in doubt; 1) [listing 1 of 2 here] the ED50 [1] was > 20 µM.

In the case of `COC(=O)[C@H]1[C@@H](O)[C@@]2(O)c3c(OC)cc(OC)cc3O[C@@]2(c2ccc(OC)cc2)[C@@H]1c1ccccc1` [AGLAFOLIN], the ED50 [1] is reported as > 20 µM, the EC50 ([2]; Homo sapiens, HT-29) is reported as 0.012 µM and the CC50 [3] is reported as > 50 µM.

With `COC(=O)[C@H]1[C@@H](O)[C@@]2(OC)c3c(OC)cc(OC)cc3O[C@@]2(c2ccc3c(c2)OCO3)[C@@H]1c1ccccc1` the ED50 [1] was > 20 µM, the EC50 ([2]; Homo sapiens, HT-29) was 4.7 µM and the CC50 [3] was > 50 µM.

With `COc1cc(OC)c2c(c1)O[C@@]1(c3ccc4c(c3)OCO4)[C@H](c3ccccc3)C[C@@H](O)[C@@]21O` the ED50 [1] was 0.33 µM, the EC50 ([2]; Homo sapiens, HT-29) was 0.0067 µM and the CC50 [3] was > 50 µM.

In the case of `CC(C)=C[C@H]1OC[C@@H]([C@H]2CC[C@@]3(C)[C@@H]4CC[C@H]5C(C)(C)[C@@H](O)CC[C@@]56C[C@@]46CC[C@]23C)[C@@H]1O` [PERVIRIDISINOL B], the ED50 [1] is reported as > 20 µM and the EC50 ([2]; Homo sapiens, HT-29) is reported as > 10 µM.

In the case of `C=C(CC[C@@H](CO)[C@H]1CC[C@@]2(C)[C@@H]3CC[C@H]4C(C)(C)[C@@H](O)CC[C@@]45C[C@@]35CC[C@]12C)C(C)C`, the ED50 [1] is reported as > 20 µM and the EC50 ([2]; Homo sapiens, HT-29) is reported as > 10 µM.

For `COc1ccc([C@@]23Oc4cc(OC)cc(OC)c4[C@]2(O)[C@H](O)[C@H](C(=O)N(C)C)[C@H]3c2ccccc2)cc1` [ROCAGLAMIDE], the EC50 ([2]; Homo sapiens, HT-29) was 0.005 µM and the CC50 [3] was > 50 µM.

In the case of `COc1ccc([C@]23Oc4cc(OC)cc(OC)c4[C@](O)(C2O)[C@@H](c2ccccc2)[C@@H]3C(=O)NCCCCNC(=O)/C(C)=C/CO)cc1` (stereo in doubt; 2) [listing 2 of 2 here], the ED50 [1] is reported as 2.4 µM.

In the case of `COC(=O)[C@H]1[C@@H](O)[C@@]2(OC)c3c(OC)cc(OC)cc3O[C@@]2(c2ccc(OC)cc2)[C@@H]1c1ccccc1`, the ED50 [1] is reported as > 20 µM, the EC50 ([2]; Homo sapiens, HT-29) is reported as 4.9 µM and the CC50 [3] is reported as > 50 µM.

For `COC(=O)[C@H]1[C@@H](OC=O)[C@@]2(O)c3c(OC)cc(OC)cc3O[C@@]2(c2ccc(OC)cc2)[C@@H]1c1ccccc1`, the ED50 [1] was > 20 µM, the EC50 ([2]; Homo sapiens, HT-29) was 0.019 µM and the CC50 [3] was > 50 µM.

For `COc1cc(OC)c2c(c1)O[C@@]1(c3ccc4c(c3)OCO4)[C@H](c3ccccc3)C[C@@H](O)[C@@]21OC`, the ED50 [1] was > 20 µM, the EC50 ([2]; Homo sapiens, HT-29) was 0.96 µM and the CC50 [3] was > 50 µM.

In the case of `COc1ccc(-c2oc3cc(OC)cc(OC)c3c(=O)c2O)cc1`, the ED50 [1] is reported as > 20 µM and the EC50 ([2]; Homo sapiens, HT-29) is reported as > 10 µM.

For `CC1=CC(=O)CC(C)(C)[C@H]1CC[C@H](O)CO`, the ED50 [1] was > 20 µM and the EC50 ([2]; Homo sapiens, HT-29) was > 10 µM.

With `COc1cc2ccc(=O)oc2cc1O` [SCOPOLETIN] the ED50 [1] was > 20 µM and the EC50 ([2]; Homo sapiens, HT-29) was > 10 µM.

In the case of `CC(C)[C@H]1CC[C@]2(C)C(=O)CCC(C=O)=C[C@H]12`, the ED50 [1] is reported as 0.005 µM and the EC50 ([2]; Homo sapiens, HT-29) is reported as > 20 µM.

For `C=C(CC[C@@H](CO)[C@H]1CC[C@@]2(C)[C@@H]3CC[C@H]4[C@H](C)[C@@H](O)CC[C@@]45C[C@@]35CC[C@]12C)C(C)C` [PERVIRIDISINOL C], the ED50 [1] was > 20 µM and the EC50 ([2]; Homo sapiens, HT-29) was > 10 µM.

For `CC(C)=C[C@H](O)[C@@H](O)[C@@H](CO)[C@H]1CC[C@@]2(C)[C@@H]3CC[C@H]4C(C)(C)[C@@H](O)CC[C@@]45C[C@@]35CC[C@]12C` [ARGENTEANOL], the ED50 [1] was > 20 µM and the EC50 ([2]; Homo sapiens, HT-29) was > 10 µM.

With `COc1ccc([C@@]23Oc4cc(OC)cc(OC)c4[C@]2(O)[C@H](O)[C@H](C(N)=O)[C@H]3c2ccccc2)cc1` [DIDESMETHYLROCAGLAMIDE] the ED50 [1] was > 20 µM, the EC50 ([2]; Homo sapiens, HT-29) was 0.021 µM and the CC50 [3] was > 50 µM.

In the case of `COC(=O)[C@H]1[C@@H](OC=O)[C@@]2(O)c3c(OC)cc(OC)cc3O[C@@]2(c2ccc3c(c2)OCO3)[C@@H]1c1ccccc1`, the EC50 ([2]; Homo sapiens, HT-29) is reported as 0.056 µM and the CC50 [3] is reported as > 50 µM.

With `COc1ccc([C@@]23Oc4cc(OC)cc(OC)c4[C@]2(OC)[C@H](O)C[C@H]3c2ccccc2)cc1` the ED50 [1] was > 20 µM and the EC50 ([2]; Homo sapiens, HT-29) was > 10 µM.

In the case of `COc1ccc([C@]23Oc4cc(OC)cc(OC)c4[C@](O)(C2O)[C@@H](c2ccccc2)[C@@H]3C(=O)NCCCCNC(=O)/C(C)=C/CO)cc1` (stereo in doubt; 1) [listing 2 of 2 here], the EC50 [2] is reported as > 10 µM.

With `COC(=O)[C@H]1[C@@H](O)[C@@]2(O)c3c(OC)cc(OC)cc3O[C@@]2(c2ccc3c(c2)OCO3)[C@@H]1c1ccccc1` the ED50 [1] was 3.54 µM, the EC50 ([2]; Homo sapiens, HT-29) was 0.002 µM and the CC50 [3] was > 50 µM.
